Experimental data taken from ChEMBL document CHEMBL3272356, “Adriamycin analogs. Periodate oxidation of adriamycin” (J Med Chem, 1976).
pEC50: −log10 of the molar value. Activity calls are given as the source filed them. The calls are words filed in the database; no cut-off is given here.

Tests used:
Calf thymus DNA [1] = assay: Binding affinity to calf thymus DNA assessed as increase in melting temperature at 1.54 x 10^-5 M by UV spectrophotometric analysis; format: nucleic-acid assay; conditions: Bos taurus
L1210 [2] = assay: Inhibition of DNA synthesis in mouse L1210 cells preincubated for 3 hrs followed by [3H]-thymidine addition measured after 1 hr by scintillation spectrometric analysis; format: functional; conditions: read-out: ED50 (the source's name)
In short: (§1)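 L1210 suspension at 2 × 10^6/ml in 1640 medium with 10% fetal calf serum and 20 mM HEPES, pH 7.2. Drug tested at 100 to 0.100 µM in half-log steps, 3 h at 37° with shaking. Pulse 1 h with 0.5 µCi/ml [3H]thymidine (DNA) or [3H]uridine (RNA). TCA-precipitable counts expressed as % of control; ED50 read from the points bracketing 50%, with the bracketing assays repeated.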

L1210 [3] = assay: Inhibition of RNA synthesis in mouse L1210 cells preincubated for 3 hrs followed by [3H]-uridine addition measured after 1 hr by scintillation spectrometric analysis; format: functional; conditions: read-out: ED50 (the source's name); in short: as §1
P388 [4] = assay: Antitumor activity against mouse P388 cells allografted in mouse assessed as increase in survival time at 50 mg/kg, ip qd administered for 9 days relative to control; format: functional; conditions: route intraperitoneal
P388 [5] = assay: Antitumor activity against mouse P388 cells allografted in mouse assessed as increase in survival time at 25 mg/kg, ip qd administered for 9 days relative to control; format: functional; conditions: route intraperitoneal
P388 [6] = assay: Antitumor activity against mouse P388 cells allografted in mouse assessed as increase in survival time at 12.5 mg/kg, ip qd administered for 9 days relative to control; format: functional; conditions: route intraperitoneal
P388 [7] = assay: Antitumor activity against mouse P388 cells allografted in mouse assessed as increase in survival time at 6.25 mg/kg, ip qd administered for 9 days relative to control; format: functional; conditions: route intraperitoneal
P388 [8] = assay: Antitumor activity against mouse P388 cells allografted in mouse assessed as increase in survival time at 3.12 mg/kg, ip qd administered for 9 days relative to control; format: functional; conditions: route intraperitoneal
P388 [9] = assay: Antitumor activity against mouse P388 cells allografted in mouse assessed as increase in survival time at 1.56 mg/kg, ip qd administered for 9 days relative to control; format: functional; conditions: route intraperitoneal
Mus musculus [10] = assay: Acute toxicity in mouse allografted with mouse P388 cells assessed as survival less than 5 days at 1.56 to 50 mg/kg, ip qd; format: organism-based; design: dose 1.56-50 mg/kg, route intraperitoneal; conditions: in vivo, 120 h
In short: (§2)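 BDF or CDF mice were implanted ip with 10^6 P-388 lymphocytic leukemia cells on day 0 and dosed ip on days 1-9. Acute toxic drug deaths were scored as survival of less than 5 days after the start of treatment. Testing was done by the NCI Drug Research and Development Program.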

Calf thymus DNA [11] = assay: Binding affinity to calf thymus DNA assessed as bathochromatic shift at 1:1 to 16:1 compound to DNA ratio by UV-visible spectra analysis; format: nucleic-acid assay; conditions: Bos taurus
In short: (§3)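 Calf thymus DNA stock sonicated on ice to limit precipitation of the complex. DNA concentration was taken from the supplier's phosphorus content. UV-visible spectra were recorded.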

Calf thymus DNA [12] = assay: Binding affinity to calf thymus DNA assessed as decrease in absorptivity of visible maxima of compound at 1:1 to 16:1 compound to DNA ratio by UV-visible spectra analysis; format: nucleic-acid assay; conditions: Bos taurus; in short: as §3
L1210 [13] = assay: Inhibition of DNA synthesis in mouse L1210 cells at < 100 uM preincubated for 3 hrs followed by [3H]-thymidine addition measured after 1 hr by scintillation spectrometric analysis; format: functional, cell-based; in short: as §1
L1210 [14] = assay: Inhibition of RNA synthesis in mouse L1210 cells at < 100 uM preincubated for 3 hrs followed by [3H]-uridine addition measured after 1 hr by scintillation spectrometric analysis; format: functional, cell-based; in short: as §1
Calf thymus DNA [15] = assay: Binding affinity to calf thymus DNA assessed as increase in melting temperature at 1.63 x 10^-5 M by UV spectrophotometric analysis; format: nucleic-acid assay; conditions: Bos taurus
P388 [16] = assay: Antitumor activity against mouse P388 cells allografted in mouse assessed as increase in survival time at 75 mg/kg, ip qd administered for 9 days relative to control; format: functional; conditions: route intraperitoneal
Mus musculus [17] = assay: Acute toxicity in mouse allografted with mouse P388 cells assessed as survival less than 5 days at 1.56 to 75 mg/kg, ip qd; format: organism-based; design: dose 1.56-75 mg/kg, route intraperitoneal; conditions: in vivo, 120 h; in short: as §2
Calf thymus DNA [18] = assay: Binding affinity to calf thymus DNA assessed as increase in melting temperature at 2.1 x 10^-5 M by UV spectrophotometric analysis; format: nucleic-acid assay; conditions: Bos taurus
P388 [19] = assay: Antitumor activity against mouse P388 cells allografted in mouse assessed as change in survival time at 4 mg/kg, ip qd administered for 9 days relative to control; format: functional; conditions: route intraperitoneal
P388 [20] = assay: Antitumor activity against mouse P388 cells allografted in mouse assessed as increase in survival time at 1 mg/kg, ip qd administered for 9 days relative to control; format: functional; conditions: route intraperitoneal
P388 [21] = assay: Antitumor activity against mouse P388 cells allografted in mouse assessed as increase in survival time at 0.5 mg/kg, ip qd administered for 9 days relative to control; format: functional; conditions: route intraperitoneal
P388 [22] = assay: Antitumor activity against mouse P388 cells allografted in mouse assessed as increase in survival time at 0.25 mg/kg, ip qd administered for 9 days relative to control; format: functional; conditions: route intraperitoneal
P388 [23] = assay: Antitumor activity against mouse P388 cells allografted in mouse assessed as increase in survival time at 0.12 mg/kg, ip qd administered for 9 days relative to control; format: functional; conditions: route intraperitoneal
P388 [24] = assay: Antitumor activity against mouse P388 cells allografted in mouse assessed as increase in survival time at 0.06 mg/kg, ip qd administered for 9 days relative to control; format: functional; conditions: route intraperitoneal
Mus musculus [25] = assay: Acute toxicity in mouse allografted with mouse P388 cells assessed as survival less than 5 days at 0.06 to 4 mg/kg, ip qd; format: organism-based; design: dose 0.06-4 mg/kg, route intraperitoneal; conditions: in vivo, 120 h; in short: as §2
Calf thymus DNA [26] = assay: Binding affinity to calf thymus DNA assessed as increase in melting temperature at 2 x 10^-5 M by UV spectrophotometric analysis; format: nucleic-acid assay; conditions: Bos taurus
P388 [27] = assay: Antitumor activity against mouse P388 cells allografted in mouse assessed as increase in survival time at 2 mg/kg, ip qd administered for 9 days relative to control; format: functional; conditions: route intraperitoneal

Structure (SMILES): COc1cccc2c1C(=O)c1c(O)c3c(c(O)c1C2=O)C[C@@](O)(C(=O)O)C[C@@H]3O[C@H]1C[C@H](N)[C@H](O)[C@H](C)O1.Cl
- ΔTm (Calf thymus DNA [1]): 2.6 °C
- pEC50 (L1210 [2]): < 4.00
- pEC50 (L1210 [3]): 4.19
- T/C (P388 [4]): 151
- T/C (P388 [5]): 163
- T/C (P388 [6]): 151
- T/C (P388 [7]): 142
- T/C (P388 [8]): 107
- T/C (P388 [9]): 100
- Activity (Mus musculus [10]): Non-toxic
- Activity (Calf thymus DNA [11]): Active
- Activity (Calf thymus DNA [12]): Active

Structure (SMILES): COC(=O)[C@]1(O)Cc2c(O)c3c(c(O)c2[C@@H](O)C1)C(=O)c1c(OC)cccc1C3=O
- inhibition (L1210 [13]): inactive
- inhibition (L1210 [14]): inactive

Structure (SMILES): COC(=O)[C@]1(O)Cc2c(O)c3c(c(O)c2[C@@H](O[C@H]2C[C@H](N)[C@H](O)[C@H](C)O2)C1)C(=O)c1c(OC)cccc1C3=O.Cl
- ΔTm (Calf thymus DNA [15]): 12.6 °C
- pEC50 (L1210 [2]): 5.70
- pEC50 (L1210 [3]): 6.05
- T/C (P388 [4]): 125
- T/C (P388 [5]): 115
- T/C (P388 [6]): 112
- T/C (P388 [7]): 108
- T/C (P388 [8]): 103
- T/C (P388 [9]): 107
- T/C (P388 [16]): 141
- Activity (Mus musculus [17]): Non-toxic
- Activity (Calf thymus DNA [11]): Active
- Activity (Calf thymus DNA [12]): Active

Structure (SMILES): COc1cccc2c1C(=O)c1c(O)c3c(c(O)c1C2=O)C[C@@](O)(C(=O)CO)C[C@@H]3O[C@H]1C[C@H](N)[C@H](O)[C@H](C)O1 [DOXORUBICIN]
- ΔTm (Calf thymus DNA [18]): 17.8 °C
- pEC50 (L1210 [2]): 6.10
- pEC50 (L1210 [3]): 6.05
- T/C (P388 [19]): 71
- T/C (P388 [20]): 212
- T/C (P388 [21]): 182
- T/C (P388 [22]): 162
- T/C (P388 [23]): 156
- T/C (P388 [24]): 139
- Activity (Mus musculus [25]): Non-toxic
- Activity (Calf thymus DNA [11]): Active
- Activity (Calf thymus DNA [12]): Active

Structure (SMILES): COc1cccc2c1C(=O)c1c(O)c3c(c(O)c1C2=O)C[C@@](O)(C(C)=O)C[C@@H]3O[C@H]1C[C@H](N)[C@H](O)[C@H](C)O1 [DAUNORUBICIN]
- ΔTm (Calf thymus DNA [26]): 16.8 °C
- pEC50 (L1210 [2]): 6.52
- pEC50 (L1210 [3]): 6.52
- T/C (P388 [19]): 96
- T/C (P388 [27]): 150
- T/C (P388 [20]): 157
- T/C (P388 [21]): 150
- T/C (P388 [22]): 142
- T/C (P388 [23]): 130
- T/C (P388 [24]): 112
- Activity (Mus musculus [25]): Non-toxic
- Activity (Calf thymus DNA [11]): Active
- Activity (Calf thymus DNA [12]): Active

Structure (SMILES): COc1cccc2c1C(=O)c1c(O)c3c(c(O)c1C2=O)C[C@@](O)(C(=O)O)C[C@@H]3O
- inhibition (L1210 [13]): inactive
- inhibition (L1210 [14]): inactive
